Active and inactive are the calls of the source. The rule behind the calls is not given here.
Key:
[1] = system: LNCaP; assay: Cytostatic activity against human castration-resistant LNCAP cells expressing androgen receptor xenografted in SCID mouse assessed as change in tumor size at 50 mg/kg qd measured up to 18 days; assay type: functional, organism-based; set-up: dose 50 mg/kg
[2] = system: LNCaP; assay: Inhibition of prostate specific antigen secretion in human LNCAP cells expressing androgen receptor in presence of charcoal stripped serum; assay type: functional, cell-based
Summary of the method: (§1)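 LNCaP/AR cells were made by viral infection with an AR cDNA to express 3–5 fold higher AR levels, mimicking CRPC. They were assayed in charcoal-stripped serum to mimic androgen depletion. Read-out was PSA level, with DMSO as the vehicle.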

[3] = system: LNCaP; assay: Cytostatic activity against human castration-resistant LNCAP cells expressing androgen receptor xenografted in SCID mouse assessed as change in tumor size at 10 mg/kg qd measured up to 18 days; assay type: functional, organism-based; set-up: dose 10 mg/kg
[4] = system: Serum; assay: Drug level in SCID mouse serum at 10 mg/kg, iv; assay type: ADME, organism-based; set-up: dose 10 mg/kg, route intravenous; settings: in vivo, read-out: Drug uptake
[5] = system: LNCaP; assay: Inhibition of prostate specific antigen expression in human LNCAP cells at 100 to 1000 nM in presence of fetal bovine serum; assay type: functional, cell-based
[6] = system: LNCaP; assay: Antitumor activity against human castration-resistant LNCAP cells expressing androgen receptor xenografted in SCID mouse assessed as change in tumor size at 10 mg/kg qd for 31 days; assay type: functional, organism-based; set-up: dose 10 mg/kg
Summary of the method: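 AR-overexpressing LNCaP cells were injected subcutaneously into the flanks of castrated SCID mice. Once tumors reached about 100–200 cubic mm, mice were randomized into groups of six. Vehicle or compound was given orally every day, and tumor volume change was followed.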

[7] = system: LNCaP; assay: Inhibition of prostate specific antigen secretion in human LNCAP cells expressing androgen receptor at 100 to 1000 nM in presence of charcoal stripped serum; assay type: functional, cell-based; summary of the method: as §1
[8] = system: LNCaP; assay: Inhibition of prostate specific antigen secretion in human LNCAP cells expressing androgen receptor at 1.25 to 10 uM in presence of charcoal stripped serum; assay type: functional, cell-based; summary of the method: as §1
[9] = biological target: T1, Androgen receptor (Rattus norvegicus) (UniProt P15207); assay: Antagonist activity at androgen receptor in rat prostate gland at 1.25 to 10 uM by luciferase reporter gene assay; assay type: functional, tissue-based
T1 sequence (whole entry): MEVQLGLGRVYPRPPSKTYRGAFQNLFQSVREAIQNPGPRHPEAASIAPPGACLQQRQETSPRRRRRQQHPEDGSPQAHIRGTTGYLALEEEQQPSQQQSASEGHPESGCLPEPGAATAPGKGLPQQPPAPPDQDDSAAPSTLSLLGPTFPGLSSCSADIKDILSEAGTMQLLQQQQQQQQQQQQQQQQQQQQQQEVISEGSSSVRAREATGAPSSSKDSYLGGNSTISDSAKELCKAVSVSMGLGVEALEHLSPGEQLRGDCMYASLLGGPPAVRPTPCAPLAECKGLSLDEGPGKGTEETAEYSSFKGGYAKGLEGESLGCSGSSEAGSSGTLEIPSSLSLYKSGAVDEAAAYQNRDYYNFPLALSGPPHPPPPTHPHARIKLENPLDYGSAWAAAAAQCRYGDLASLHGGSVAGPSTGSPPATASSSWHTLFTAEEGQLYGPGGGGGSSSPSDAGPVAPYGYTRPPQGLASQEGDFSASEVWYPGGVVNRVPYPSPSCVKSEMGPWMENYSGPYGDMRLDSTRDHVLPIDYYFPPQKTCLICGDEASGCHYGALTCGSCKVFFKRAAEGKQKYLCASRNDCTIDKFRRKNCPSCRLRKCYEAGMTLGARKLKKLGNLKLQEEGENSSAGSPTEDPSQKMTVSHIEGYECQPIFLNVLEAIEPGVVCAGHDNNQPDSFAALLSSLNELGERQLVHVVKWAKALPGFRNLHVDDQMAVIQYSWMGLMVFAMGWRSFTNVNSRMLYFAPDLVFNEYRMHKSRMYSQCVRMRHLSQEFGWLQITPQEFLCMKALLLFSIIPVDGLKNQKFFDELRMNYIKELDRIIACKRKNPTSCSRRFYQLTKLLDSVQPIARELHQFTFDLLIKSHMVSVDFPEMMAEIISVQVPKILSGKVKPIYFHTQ

[10] = system: LNCaP; assay: Inhibition of prostate specific antigen expression in human LNCAP cells at 0.625 to 5 uM in presence of fetal bovine serum; assay type: functional, cell-based
[11] = system: LNCaP; assay: Inhibition of prostate specific antigen expression in human LNCAP cells at 0.625 to 20 uM in presence of fetal bovine serum; assay type: functional, cell-based
[12] = system: LNCaP; assay: Inhibition of prostate specific antigen expression in human LNCAP cells at 1.25 to 10 uM in presence of fetal bovine serum; assay type: functional, cell-based
[13] = system: LAPC4; assay: Antitumor activity against human castration and bicalutamide-resistant LAPC4 cells xenografted in SCID mouse assessed as change in tumor volume at 10 mg/kg measured up to 20 days; assay type: functional, organism-based; set-up: dose 10 mg/kg
[14] = biological target: T1, Androgen receptor (Rattus norvegicus); assay: Antagonist activity at androgen receptor in rat prostate gland at 0.625 to 20 uM by luciferase reporter gene assay; assay type: functional, tissue-based
[15] = system: LNCaP; assay: Inhibition of prostate specific antigen expression in human LNCAP cells in presence of fetal bovine serum; assay type: functional, cell-based
[16] = system: LAPC4; assay: Antitumor activity against human castration and bicalutamide-resistant LAPC4 cells xenografted in SCID mouse assessed as change in tumor volume measured up to 50 days; assay type: functional

| Structure (SMILES) | concentration [4] [µM] | Activity [5] | inhibition [8] | Activity [9] | Activity [10] | Activity [11] | Activity [12] | Activity [13] | IC50 [15] [nM] | further results |
| --- | --- | --- | --- | --- | --- | --- | --- | --- | --- | --- |
| CNC(=O)c1ccc(N2C(=S)N(c3ccc(C#N)c(C(F)(F)F)c3)C(=O)C23CCC3)cc1F | 9900 | Active |  |  |  |  |  |  |  | Activity [1]: Active; inhibition [2]: Dose-dependent effect; Activity [3]: Active; Activity [6]: Active; Activity [7]: Active |
| CC(O)(CS(=O)(=O)c1ccc(F)cc1)C(=O)Nc1ccc(C#N)c(C(F)(F)F)c1 (stereo not drawn) [BICALUTAMIDE] | 10000 |  | inactive |  |  |  |  |  |  |  |
| Cc1ccc(N2C(=S)N(c3ccc(C#N)c(C(F)(F)F)c3)C(=O)C2(C)C)cc1 |  |  |  | Active | Active | Active | Active | Active |  | Activity [14]: inactive |
| CNC(=O)CCCc1ccc(N2C(=S)N(c3ccc(C#N)c(C(F)(F)F)c3)C(=O)C23CCC3)cc1 | 390 | Active | Active |  |  |  |  |  | 92 | IC50 [2]: 92 nM |
| Cc1ccc(N2C(=S)N(c3ccc(C#N)c(C(F)(F)F)c3)C(=O)C23CCC3)cc1 |  |  | Active | Active | Active | Active | Active | Active | 124 | Activity [16]: Dose-dependent effect |
